{"source": "ChEMBL document CHEMBL4382267", "about": "“Fusaristatin C, a Cyclic Lipodepsipeptide from Pithomyces sp. RKDO 1698” (J Nat Prod, 2018)", "key": {"Staphylococcus aureus": {"system": "Staphylococcus aureus", "test": "Antimicrobial activity against methicillin resistant Staphylococcus aureus ATCC 33591 at 265 uM after 22 hrs by microbroth dilution method", "format": "functional, organism-based", "outline": "(§1)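 Microbroth dilution susceptibility test; compound tested up to a highest concentration of 128 μg/mL (265 μM).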"}, "Staphylococcus warneri": {"system": "Staphylococcus warneri", "test": "Antimicrobial activity against Staphylococcus warneri ATCC 17917 at 265 uM after 22 hrs by microbroth dilution method", "format": "functional, organism-based", "outline": "(§2)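 Microbroth dilution assay. The top concentration tested was 128 μg/mL, equal to 265 μM.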"}, "Enterococcus faecium": {"system": "Enterococcus faecium", "test": "Antimicrobial activity against vancomycin-resistant Enterococcus faecium EF379 at 265 uM after 22 hrs by microbroth dilution method", "format": "functional, organism-based", "outline": "as §1"}, "Pseudomonas aeruginosa": {"system": "Pseudomonas aeruginosa", "test": "Antimicrobial activity against Pseudomonas aeruginosa ATCC 14210 at 265 uM after 22 hrs by microbroth dilution method", "format": "functional, organism-based", "outline": "as §2"}, "Proteus vulgaris": {"system": "Proteus vulgaris", "test": "Antimicrobial activity against Proteus vulgaris ATCC 12454 at 265 uM after 22 hrs by microbroth dilution method", "format": "functional, organism-based", "outline": "as §2"}, "[1]": {"system": "Mycobacterium tuberculosis", "test": "Antimicrobial activity against Mycobacterium tuberculosis ATCC 25177 at 265 uM after 4 days by microplate alamar blue assay", "format": "functional, organism-based", "settings": "H37Ra"}, "Candida albicans": {"system": "Candida albicans", "test": "Antimicrobial activity against Candida albicans ATCC 14035 at 265 uM after 22 hrs by microbroth dilution method", "format": "functional, organism-based", "outline": "as §2"}, "Vero": {"system": "Vero", "test": "Cytotoxicity against African green monkey Vero cells measured after 24 hrs by alamar blue assay", "format": "cell-based", "settings": "chlorocebus sabaeus"}, "[2]": {"test": "Cytotoxicity against HEKa cells measured after 24 hrs by alamar blue assay", "format": "cell-based", "settings": "human"}, "BJ": {"system": "BJ", "test": "Cytotoxicity against human BJ cells measured after 24 hrs by alamar blue assay", "format": "cell-based"}, "MCF7": {"system": "MCF7", "test": "Cytotoxicity against human MCF7 cells measured after 24 hrs by alamar blue assay", "format": "functional, cell-based"}, "Homo sapiens": {"species": "Homo sapiens", "test": "Cytotoxicity against human HTB-26 cells measured after 24 hrs by alamar blue assay", "format": "functional, cell-based"}, "HCT-116": {"system": "HCT-116", "test": "Cytotoxicity against human HCT116 cells measured after 24 hrs by alamar blue assay", "format": "functional, cell-based"}}, "note": "The source made the active and inactive calls. The calls are words filed in the database; no cut-off is given here."}
{"smiles": "C=C1NC(=O)[C@H](C)[C@H](CCCCCCCC(C)CCC)OC(=O)[C@H](CO)NC(=O)CCNC1=O", "note": "(stereo partly drawn)", "values": [{"measurement": "Activity", "setting": "Staphylococcus aureus", "value": "inactive"}, {"measurement": "Activity", "setting": "Staphylococcus warneri", "value": "inactive"}, {"measurement": "Activity", "setting": "Enterococcus faecium", "value": "inactive"}, {"measurement": "Activity", "setting": "Pseudomonas aeruginosa", "value": "inactive"}, {"measurement": "Activity", "setting": "Proteus vulgaris", "value": "inactive"}, {"measurement": "Activity", "setting": "[1]", "value": "inactive"}, {"measurement": "Activity", "setting": "Candida albicans", "value": "inactive"}, {"measurement": "Activity", "setting": "Vero", "value": "Non-Toxic"}, {"measurement": "Activity", "setting": "[2]", "value": "Non-Toxic"}, {"measurement": "Activity", "setting": "BJ", "value": "Non-Toxic"}, {"measurement": "Activity", "setting": "MCF7", "value": "inactive"}, {"measurement": "Activity", "setting": "Homo sapiens", "value": "inactive"}, {"measurement": "Activity", "setting": "HCT-116", "value": "inactive"}]}
